From ChEMBL document CHEMBL1275449, “Potent in vitro antifungal activities of naturally occurring acetylenic acids” (Antimicrob Agents Chemother, 2008)
≈ marks a conversion by molar mass, not a printed value. Calls of active or inactive are those of the source. The rule behind the calls is not given here.

Tests used:
[1] = tested on: Candida tropicalis; assay: Antifungal activity against Candida tropicalis ATCC 750 after 48 hrs by CLSI method; assay type: functional, organism-based; settings: ATCC 750, 48 h
How it was run: (§1)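 Yeast suspensions made from 3-5 colonies off 24-72 h SD agar plates in saline. They were diluted by OD630 standard curve in RPMI 1640 (0.2% dextrose, 0.03% glutamine, 0.165 M MOPS, pH 7.0) to 1.5 × 10³ CFU/ml. Twofold dilutions (11 concentrations, 20% DMSO-saline) run in duplicate. OD530 read before and after 35°C, 48 h. Line values are top test concentrations; no-growth endpoints give MIC/MFC.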

[2] = tested on: Trichophyton mentagrophytes; assay: Antifungal activity against Trichophyton mentagrophytes ATCC 9533 at 542.7 uM after 5 days by CLSI method; assay type: functional, organism-based
[3] = tested on: Candida albicans; assay: Antifungal activity against Candida albicans ATCC 60193 at 542.7 uM after 48 hrs by CLSI method; assay type: functional, organism-based
How it was run: (§2)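 Candida inocula came from 24–72-h SD agar colonies suspended in saline. They were diluted by OD630 standard curve into RPMI 1640 (0.2% dextrose, 0.03% glutamine, 0.165 M MOPS, pH 7.0) to 1.5 × 10³ CFU/ml. Compounds were run as 11 twofold dilutions in 20% DMSO-saline, in duplicate, at 35°C for 48 h, with OD530 read before and after. Percent growth at the top concentration, IC50, MIC, and MFC (SD agar plating) were derived.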

[4] = tested on: Candida albicans; assay: Antifungal activity against Candida albicans assessed as inhibition of morphogenesis at 10 uM; assay type: functional, organism-based
[5] = tested on: Trichophyton mentagrophytes; assay: Antifungal activity against Trichophyton mentagrophytes ATCC MYA-4439 at 542.7 uM after 5 days by CLSI method; assay type: functional, organism-based
[6] = tested on: Cryptococcus neoformans; assay: Antifungal activity against Cryptococcus neoformans ATCC 90113 after 72 hrs by CLSI method; assay type: functional, organism-based; settings: ATCC 90113, 72 h
How it was run: (§3)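 SD broth replaced RPMI because growth in RPMI was poor; other CLSI conditions were kept. Inoculum was 1.5 × 10³ CFU/ml from colonies on SD agar, checked by plating. Twofold serial dilutions (11 concentrations) in 20% DMSO-saline were tested in duplicate. OD530 was read before and after incubation at 35°C for 72 h. Percent growth gave IC50; the MIC is the lowest concentration with no detectable growth.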

[7] = tested on: Candida albicans; assay: Antifungal activity against Candida albicans assessed as inhibition of growth at 100 uM; assay type: functional, organism-based
[8] = tested on: Candida albicans; assay: Antifungal activity against Fluconazole resistant Candida albicans clinical isolate 1 after 48 hrs by CLSI method; assay type: functional, organism-based
How it was run: (§4)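 CLSI broth microdilution. Colonies from 24–72 h SD agar suspended in saline and sized by OD630 standard curve. Inoculum 1.5 × 10³ CFU/ml (final) in RPMI 1640 (0.2% dextrose, 0.03% glutamine, 0.165 M MOPS, pH 7.0). Twofold dilutions (11 levels) from 20% DMSO-saline, in duplicate. 35°C for 48 h, OD530 read before and after. IC50 fitted from % growth. MIC: no detectable growth. MFC: subculture onto SD agar.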

[9] = tested on: Trichophyton rubrum; assay: Antifungal activity against Trichophyton rubrum ATCC MYA-4438 at 542.7 uM after 5 days by CLSI method; assay type: functional, organism-based
[10] = tested on: Candida albicans; assay: Antifungal activity against Fluconazole resistant Candida albicans isolate 17 at 542.7 uM after 48 hrs by CLSI method; assay type: functional, organism-based
How it was run: (§5)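 Candida in CLSI broth microdilution. Saline colony suspension set to 1.5 × 10³ CFU/ml (final) in MOPS-buffered RPMI 1640, pH 7.0. Test agent given as twofold serial dilutions in 20% DMSO-saline, duplicate wells. 35°C for 48 h. Growth read as OD530 before and after incubation. Percent inhibition scored at the highest test concentration.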

[11] = tested on: Candida tropicalis; assay: Antifungal activity against Candida tropicalis ATCC 750 at 542.7 uM after 48 hrs by CLSI method; assay type: functional, organism-based; how it was run: as §1
[12] = tested on: Trichophyton mentagrophytes; assay: Antifungal activity against Trichophyton mentagrophytes ATCC 9533 by CLSI method; assay type: functional, organism-based
How it was run: (§6)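 Growth scraped from 1- to 6-week-old potato dextrose slants and filtered through Miracloth. Diluted in 5% Alamar blue-RPMI 1640 (MOPS pH 7.0) to 2.7 × 10⁴ CFU/ml. Eleven twofold dilutions in duplicate. Fluorescence at 544 nm excitation/590 nm emission read before and after 35°C, 5 days. IC50 fitted from percent growth. MIC taken as no detectable growth; MFC from clear or blue wells plated on PD agar.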

[13] = tested on: Trichophyton rubrum; assay: Antifungal activity against Trichophyton rubrum ATCC MYA-4438 by CLSI method; assay type: functional, organism-based; how it was run: as §6
[14] = tested on: Candida albicans; assay: Antifungal activity against Candida albicans ATCC 60193 after 48 hrs by CLSI method; assay type: functional, organism-based; settings: ATCC 60193, 48 h; how it was run: as §4
[15] = tested on: Candida parapsilosis; assay: Antifungal activity against Candida parapsilosis ATCC 22019 at 542.7 uM after 48 hrs by CLSI method; assay type: functional, organism-based; how it was run: as §1
[16] = tested on: Aspergillus fumigatus; assay: Antifungal activity against Aspergillus fumigatus ATCC 90906 at 542.7 uM after 48 hrs by CLSI method; assay type: functional, organism-based
[17] = tested on: Trichophyton rubrum; assay: Antifungal activity against Trichophyton rubrum ATCC 10218 at 542.7 uM after 5 days by CLSI method; assay type: functional, organism-based
[18] = tested on: Candida albicans; assay: Antifungal activity against Candida albicans ATCC 200955 after 48 hrs by CLSI method; assay type: functional, organism-based; settings: ATCC 200955, 48 h; how it was run: as §4
[19] = tested on: Pichia kudriavzevii; assay: Antifungal activity against Candida krusei ATCC 6258 at 542.7 uM after 48 hrs by CLSI method; assay type: functional, organism-based; how it was run: as §1
[20] = tested on: Candida albicans; assay: Antifungal activity against Candida albicans ATCC 200955 at 542.7 uM after 48 hrs by CLSI method; assay type: functional, organism-based; how it was run: as §2
[21] = tested on: Nakaseomyces glabratus; assay: Antifungal activity against Candida glabrata ATCC 90030 at 542.7 uM after 48 hrs by CLSI method; assay type: functional, organism-based; how it was run: as §2
[22] = tested on: Candida albicans; assay: Antifungal activity against Candida albicans ATCC 14053 after 48 hrs by CLSI method; assay type: functional, organism-based; settings: ATCC 14053, 48 h; how it was run: as §4
[23] = tested on: Candida albicans; assay: Antifungal activity against Candida albicans ATCC 14053 at 542.7 uM after 48 hrs by CLSI method; assay type: functional, organism-based
[24] = tested on: Aspergillus fumigatus; assay: Antifungal activity against Aspergillus fumigatus ATCC 204305 at 542.7 uM after 48 hrs by CLSI method; assay type: functional, organism-based
[25] = tested on: Candida albicans; assay: Antifungal activity against Fluconazole resistant Candida albicans clinical isolate 17 after 48 hrs by CLSI method; assay type: functional, organism-based; how it was run: as §4
[26] = tested on: Trichophyton rubrum; assay: Antifungal activity against Trichophyton rubrum ATCC 10218 by CLSI method; assay type: functional, organism-based; how it was run: as §6
[27] = tested on: Candida parapsilosis; assay: Antifungal activity against Candida parapsilosis ATCC 22019 after 48 hrs by CLSI method; assay type: functional, organism-based; settings: Lodderomyces parapsilosis, ATCC 22019, 48 h; how it was run: as §1
[28] = tested on: Candida albicans; assay: Antifungal activity against Fluconazole resistant Candida albicans isolate 1 at 542.7 uM after 48 hrs by CLSI method; assay type: functional, organism-based; how it was run: as §5
[29] = tested on: Pichia kudriavzevii; assay: Antifungal activity against Candida krusei ATCC 6258 after 48 hrs by CLSI method; assay type: functional, organism-based; settings: ATCC 6258, 48 h; how it was run: as §2
[30] = tested on: Candida albicans; assay: Antifungal activity against Candida albicans ATCC 32354 after 48 hrs by CLSI method; assay type: functional, organism-based; settings: ATCC 32354, 48 h; how it was run: as §4
[31] = tested on: Aspergillus niger; assay: Antifungal activity against Aspergillus niger ATCC 16404 after 48 h by CLSI method; settings: ATCC 16404, 48 h
[32] = tested on: Aspergillus niger; assay: Antifungal activity against Aspergillus niger ATCC 16404 at 542.7 uM after 48 hrs by CLSI method; assay type: functional, organism-based
[33] = tested on: Candida albicans; assay: Antifungal activity against Candida albicans ATCC 32354 at 542.7 uM after 48 hrs by CLSI method; assay type: functional, organism-based; how it was run: as §2
[34] = tested on: Trichophyton mentagrophytes; assay: Antifungal activity against Trichophyton mentagrophytes ATCC MYA-4439 by CLSI method; assay type: functional, organism-based; how it was run: as §6
[35] = tested on: Aspergillus flavus; assay: Antifungal activity against Aspergillus flavus ATCC 204304 at 542.7 uM after 48 hrs by CLSI method; assay type: functional, organism-based
[36] = tested on: Cryptococcus neoformans; assay: Antifungal activity against Cryptococcus neoformans ATCC 66031 after 72 hrs by CLSI method; assay type: functional, organism-based; settings: ATCC 66031, 72 h; how it was run: as §3
[37] = tested on: Candida albicans; assay: Antifungal activity against Candida albicans ATCC 90028 at 542.7 uM after 48 hrs by CLSI method; assay type: functional, organism-based; how it was run: as §2

SMILES: C=CCCCCCCCCC(=O)O [UNDECYLENIC ACID]
- IC50 [1]: > 543 µM
- Activity [2]: inactive
- Activity [3]: inactive
- inhibition [4]: Active
- Activity [5]: inactive
- IC50 [6]: 25.3 µM
- MFC [6]: 543 µM (≈ 100 µg/mL)
- MIC [6]: 271 µM (≈ 50 µg/mL)
- inhibition [7]: inactive
- IC50 [8]: > 543 µM
- Activity [9]: inactive
- Activity [10]: inactive
- Activity [11]: inactive
- IC50 [12]: 279 µM
- MIC [12]: 543 µM (≈ 100 µg/mL)
- IC50 [13]: 111 µM
- MIC [13]: 543 µM (≈ 100 µg/mL)
- IC50 [14]: > 543 µM
- Activity [15]: inactive
- Activity [16]: inactive
- Activity [17]: inactive
- IC50 [18]: > 543 µM
- Activity [19]: inactive
- Activity [20]: inactive
- Activity [21]: inactive
- IC50 [22]: > 543 µM
- Activity [23]: inactive
- Activity [24]: inactive
- IC50 [25]: > 543 µM
- IC50 [26]: 270 µM
- MIC [26]: 543 µM (≈ 100 µg/mL)
- IC50 [27]: > 543 µM
- Activity [28]: inactive
- IC50 [29]: > 543 µM
- IC50 [30]: > 543 µM
- IC50 [31]: 415 µM
- Activity [32]: inactive
- Activity [33]: inactive
- IC50 [34]: 379 µM
- MIC [34]: 543 µM (≈ 100 µg/mL)
- Activity [35]: inactive
- IC50 [36]: 2.7 µM
- MFC [36]: 271 µM (≈ 50 µg/mL)
- MIC [36]: 136 µM (≈ 25 µg/mL)
- Activity [37]: inactive
